The values that follow come from ChEMBL document CHEMBL1914312, “(8R)-3β,8-dihydroxypolypoda-13E,17E,21-triene induces cell cycle arrest and apoptosis in treatment-resistant prostate cancer cells” (J Nat Prod, 2011).

Active and inactive are the calls of the source. No cut-off for these calls is given here.

Data set [1] deals with PC-3. Kind of data set: Induction of cell cycle arrest in human PC3 assessed as accumulation of cells at G0/G1-phase at 10 uM after 48 hrs by propidium iodide staining-based FACS analysis (reference value: 58.8 +/- 2.2%). Type of data set: functional. A general note: A flow cytometer gives signals particle by particle.
The subject of data set [2] is PC-3. Briefly: Induction of cell cycle arrest in human PC3 cells assessed as change in p21WAF1/Cip1 level at 3 to 10 uM after 48 hrs by Western blot analysis. Type of data set: functional, cell-based. The procedure, abridged: (§1)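 PC-3 whole-cell lysates at equal protein separated by SDS-PAGE and immunoblotted for cyclin D1 (24 h treatment) or cyclin E and p21Waf1/Cip1 (48 h treatment); actin as loading control; three independent repeats.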
(In western blotting, separated proteins are transferred to a membrane and probed.)

For data set [3], the system named is PC-3. Briefly: Induction of apoptosis in human PC3 cells assessed as DNA fragmentation at 10 uM after 72 hrs by SDS-PAGE analysis. The data set is classed as functional, cell-based. The conditions noted are these: in the assay text read “agarose gel electrophoresis” for “SDS-PAGE analysis”. The procedure, abridged:
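PC-3 cells cultured with compound or solvent for 72 h; floating cells lysed in buffer of 100 mM Tris-HCl pH 8.0, 2 mM EDTA, 0.8% SDS, RNase A and proteinase K; DNA ladder resolved on 1.5% agarose gel.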

For data set [4], the system named is PC-3. Briefly: Induction of cell cycle arrest in human PC3 assessed as accumulation of cells at G0/G1-phase at 10 uM after 24 hrs by propidium iodide staining-based FACS analysis (reference value: 58.7 +/- 1.4%). The data set is classed as functional.
The subject of data set [5] is PC-3. Kind of data set: Induction of apoptosis in human PC3 cells assessed as increase in phosphatidylserine expression on outer cell membrane leaflet at 3 to 30 uM by annexin V-FITC and propidium iodine staining-based by flow cytometric analysis. The data set is classed as functional. The conditions noted are these: TDE = time-dependent effect. In short, it runs like this:
(§2)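 PC-3 cells exposed 48 and 72 h, adherent cells detached with citric saline, stained with FITC-annexin V and propidium iodide, analysed by flow cytometry for annexin V+ cells. Means ± SEM of three experiments, Newman-Keuls test.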

Data set [6] has as its system PC-3. Briefly: Antitumor activity against human PC3 cells xenografted in chicken chorioallantoic membrane assessed as inhibition of tumor angiogenesis treated topically QD for 4 days using desmin staining by immunohistochemical analysis. The data set is classed as functional, cell-based. In short, it runs like this: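 PC-3 cells (0.7× 10^6 in 20 μL medium/matrigel 1:1) grafted onto chicken CAM, dosed topically with 20 μL compound or solvent once daily for 4 days from day 1. Paraffin sections immunostained for desmin as angiogenesis marker, hematoxylin counterstain; staining quantified by image analysis; n = 3–6.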
On the technique in general: In xenograft studies the graft and the host belong to different species.

Data set [7] has as its system PC-3. Briefly: Induction of cell cycle arrest in human PC3 assessed as accumulation of cells at G2/M-phase at 10 uM after 48 hrs by propidium iodide staining-based FACS analysis (reference value: 17.3 +/- 1.2%). The data set is classed as functional.
Data set [8] concerns PC-3. Briefly: Induction of cell cycle arrest in human PC3 assessed as accumulation of cells at G2/M-phase at 10 uM after 24 hrs by propidium iodide staining-based FACS analysis (reference value: 18.9 +/- 0.3%). Type of data set: functional.
The test system of data set [9] is PC-3. Briefly: Cytotoxicity against human PC3 cells at 10 '-5 to 10 uM after 72 hrs by XTT assay. Type of data set: functional, cell-based.
In data set [10] the test system is PC-3. Briefly: Cytotoxicity against human PC3 cells at 30 uM after 48 hrs by XTT assay. The data set is classed as functional, cell-based. The conditions noted are these: PC-3, 48 h.
Data set [11] relates to PC-3. Kind of data set: Induction of apoptosis in human PC3 cells assessed as increase in phosphatidylserine expression on outer cell membrane leaflet after 48 to 72 hrs by annexin V-FITC and propidium iodine staining-based by flow cytometric analysis. Type of data set: functional. In short, it runs like this: as §2
Data set [12] is described as follows: Cytotoxicity against human RWPE1 cells at 1 to 30 uM after 48 hrs by XTT assay. The data set is classed as cell-based. Conditions: rwpe-1, 48 h. In short, it runs like this:
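Normal prostate epithelial RWPE-1 cells (HPV18-immortalized) grown in keratinocyte serum-free medium, 3–5 × 10^3 cells/well, treated 48 h; viability by XTT reduction (final 125 μM XTT, 25 μM phenazine methosulfate, 4 h), A450. Means ± SEM of 3–5 experiments in triplicate.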

In data set [13] the test system is PC-3. Briefly: Induction of cell cycle arrest in human PC3 assessed as accumulation of cells at S-phase at 10 uM after 48 hrs by propidium iodide staining-based FACS analysis (reference value: 23.9 +/- 1.1%). The data set is classed as functional.
The test system of data set [14] is PC-3. Briefly: Cytotoxicity against human PC3 cells at 4 uM after 72 hrs by XTT assay. Conditions: PC-3, 72 h. The data set is classed as functional, cell-based.
The subject of data set [15] is PC-3. Kind of data set: Antitumor activity against human PC3 cells xenografted in chicken chorioallantoic membrane assessed as decrease in tumor size treated topically QD for 4 days by immunohistochemical analysis. The data set is classed as functional, cell-based. The procedure, abridged:
(§3)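 0.7× 10^6 log-phase PC-3 cells in 20 μL medium/matrigel (1:1) grafted onto chicken CAM; from day 1, topical 20 μL compound or solvent once daily for 4 days. Xenografts fixed, paraffin-embedded, immunostained for Ki-67 with hematoxylin counterstain; staining quantified by image analysis; n = 3–6.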

For data set [16], the system named is PC-3. Kind of data set: Antitumor activity against human PC3 cells xenografted in chicken chorioallantoic membrane assessed as inhibition of cell proliferation treated topically QD for 4 days by immunohistochemical analysis. The data set is classed as functional, cell-based. In short, it runs like this: as §3
Data set [17] has as its system PC-3. Kind of data set: Cytotoxicity against human PC3 cells after at 30 uM after 48 to 72 hrs by XTT assay. Type of data set: functional, cell-based.
Data set [18] relates to PC-3. Kind of data set: Cytotoxicity against human PC3 cells assessed as cell death at 3 to 30 uM after 48 hrs by LDH-release assay in presence of 10 uM of pan-caspase inhibitor z-VAD-fmk.
In data set [19] the test system is PC-3. Briefly: Antiproliferative activity against human PC3 cells assessed as reduction in colony formation after 21 days using crystal violet staining by anchorage-independent soft agar assay. The data set is classed as functional, cell-based. The procedure, abridged: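 PC-3 cells (Ham's F12-K, 10% FCS) seeded at 1000 cells/cm2 in 0.35% agar with 10 μM compound or solvent; colonies grown 21 days, fixed and stained with crystal violet.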

The subject of data set [20] is PC-3. Briefly: Induction of cell cycle arrest in human PC3 cells assessed as decrease in cyclin E expression at 3 to 10 uM after 48 hrs by Western blot analysis. Type of data set: functional, cell-based. In short, it runs like this:
as §1

For data set [21], the system named is PC-3. Briefly: Induction of cell cycle arrest in human PC3 assessed as accumulation of cells at S-phase at 10 uM after 24 hrs by propidium iodide staining-based FACS analysis (reference value: 22.4 +/- 1.3%). Type of data set: functional.
The test system of data set [22] is PC-3. Briefly: Induction of cell cycle arrest in human PC3 cells assessed as decrease in cyclin D1 expression at 3 to 10 uM after 24 hrs by Western blot analysis. The data set is classed as functional, cell-based. The procedure, abridged: as §1
For data set [23], the system named is PC-3. Briefly: Cytotoxicity against human PC3 cells after at 10 uM after 72 hrs by XTT assay. Type of data set: functional, cell-based.
Data set [24] concerns PC-3. Kind of data set: Induction of apoptosis in human PC3 cells assessed as increase in phosphatidylserine expression on outer cell membrane leaflet at 10 uM by annexin V-FITC and propidium iodine staining-based by flow cytometric analysis. The data set is classed as functional. The conditions noted are these: TDE = time-dependent effect. The procedure, abridged:
as §2

Data set [25] deals with PC-3. Kind of data set: Induction of cell cycle arrest in human PC3 assessed as accumulation of cells at G2/M-phase at 10 nM after 48 hrs by propidium iodide staining-based FACS analysis. Type of data set: functional. In short, it runs like this:
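Positive-control treatment of PC-3 cells, then trypsinization, 70% ethanol fixation, propidium iodide DNA staining with 40 μg/mL RNase A, flow cytometric DNA content and modelled phase distribution.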

By IC50 is commonly meant the concentration at which inhibition is half-maximal. A high value points to lower potency. As to `CC(C)=CCC/C(C)=C/CC/C(C)=C/CC[C@@H]1[C@@]2(C)CC[C@H](O)C(C)(C)[C@@H]2CC[C@@]1(C)O`, the Activity was 74.2% in the data set on PC-3 [1]; 75.4% in the data set on PC-3 [4]; “tde” with PC-3 [5]; “Dose-dependent effect” in the data set on PC-3 [6]; 17.3% in the data set with PC-3 [7]; 18.9% in the data set on PC-3 [8]. The Activity entry in the data set on PC-3 [11] is “Dose-dependent effect”; in data set [12] it was “Non-toxic”; in the data set on PC-3 [13] it was 9.3%; in the data set with PC-3 [15], “Dose-dependent effect”; with PC-3 [16] it was “Dose-dependent effect”; in the data set with PC-3 [19], “Dose-dependent effect”. The Activity in the data set on PC-3 [21] amounted to 5.6%. In addition, the result in the data set on PC-3 [2] and with PC-3 [18] was inactive. In addition, the outcome in the data set with PC-3 [3], with PC-3 [9], with PC-3 [17], with PC-3 [20] and in the data set with PC-3 [22] was Active. Moreover, the results for the IC50 with PC-3 [10] and with PC-3 [14] were 30 µM and 4 µM, respectively.

With `CC(=O)O[C@@]12CO[C@@H]1C[C@H](O)[C@@]1(C)C(=O)[C@H](O)C3=C(C)[C@@H](OC(=O)[C@H](O)[C@@H](NC(=O)OC(C)(C)C)c4ccccc4)C[C@@](O)([C@@H](OC(=O)c4ccccc4)[C@H]21)C3(C)C`, the outcome in the data set on PC-3 [23] was inactive. Further, the outcome in the data set on PC-3 [9] and in the data set with PC-3 [25] was Active. Moreover, in the data set on PC-3 [24], the Activity result is “tde”.
